Results reported in ChEMBL document CHEMBL2176883, “Aminopiperidine sulfonamide Cav2.2 channel inhibitors for the treatment of chronic pain” (J Med Chem, 2012).

Key:
[1] = Plasma concentration in rat complete Freund's adjuvant-induced pain model at 30 mg/kg, po after 3 hrs; assay type: ADME, organism-based; parameters: dose 30 mg/kg, route oral
Method in brief: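 Satellite rats in CFA inflammatory pain study, 30 mg/kg po; plasma exposure (μM) at 3 h, n = 2, standard deviation.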

Rattus norvegicus [2] = experiment: Antinociceptive activity in rat assessed as reversal of complete Freund's adjuvant-induced pain at 30 mg/kg, po after 3 hrs; assay type: functional
Method in brief: (§1)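 In the rat CFA inflammatory pain model, compound was given orally at 30 mg/kg and allodynia was read at 1 and 3 h postdose. Average % reversal = (postdose − predose)/(preinjury − predose) for each rat, n = 6. Plasma exposure at 3 h was measured in satellite rats (n = 2).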

Rattus norvegicus [3] = experiment: Antinociceptive activity in rat assessed as reversal of complete Freund's adjuvant-induced pain at 30 mg/kg, po after 1 hr; assay type: functional; method in brief: as §1
[4] = Half life in rat at 3 mg/kg, po and 1 mg/kg, iv; assay type: ADME, organism-based; details: in vivo
Method in brief: (§2)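 Rat pharmacokinetics from iv and po arms: 0.6 mg/kg iv with 1.8 mg/kg po, or 1 mg/kg iv with 3 mg/kg po. AUC was normalized to po dose (μM·h·kg/mg). Clearance (mL/min/kg) and half-life come from the iv arm, and F% is oral bioavailability.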

[5] = Plasma clearance in rat at 3 mg/kg, po and 1 mg/kg, iv; assay type: ADME, organism-based; method in brief: as §2
Rattus norvegicus [6] = experiment: Dose normalized AUC in rat at 3 mg/kg, po and 1 mg/kg, iv; assay type: ADME, organism-based; details: in vivo; method in brief: as §2
[7] = Oral bioavailability in rat at 3 mg/kg; assay type: ADME, organism-based; details: in vivo; method in brief: as §2
[8] = Metabolic stability in rat liver microsomes assessed as compound remaining at 1 uM after 1 hr; assay type: ADME, Microsome; details: read-out: Stability
Method in brief: (§3)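 Compound at 1 μM was incubated with human or rat liver microsomes (1 mg/mL) for 1 h, and the percentage of parent remaining was determined.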

[9] = Metabolic stability in human liver microsomes assessed as compound remaining at 1 uM after 1 hr; assay type: ADME, Microsome; details: read-out: Stability; method in brief: as §3
Cav1.2 [10] = target: T1, Cav1.2 (Homo sapiens, UniProt Q13936); experiment: Inhibition of Cav1.2 assessed as inhibition of calcium flux at 3 uM by cell based FLIPR assay
Method in brief: (§4)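 Cav1.2 counterscreen using a related calcium-influx FLIPR assay, run as % inhibition at single concentrations or as a titration.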

Cav1.2 [11] = target: T1, Cav1.2; experiment: Inhibition of Cav1.2 assessed as inhibition of calcium flux at 1 uM by cell based FLIPR assay; method in brief: as §4
hERG [12] = target: T2, hERG (Homo sapiens, UniProt Q12809); experiment: Displacement of [35S]-MK-0499 from human ERG at 10 uM; details: probe [35S]-MK-0499
Method in brief: (§5)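 hERG binding was measured as displacement of 35S-labeled MK-0499 at single test concentrations.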

hERG [13] = target: T2, hERG; experiment: Displacement of [35S]-MK-0499 from human ERG at 1 uM; details: probe [35S]-MK-0499; method in brief: as §5
[14] = target: T3, Voltage-dependent N-type calcium channel subunit alpha-1B (Homo sapiens, UniProt Q00975); experiment: Inhibition of Cav2.2 expressed HEK293 cells assessed as inhibition of calcium flux by FLIPR assay in presence of 30 mM of potassium; assay type: cell-based
Method in brief: (§6)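 Calcium influx was read with a calcium-sensitive dye on FLIPR Tetra in CBK cells expressing α1B-1, α2-δ and β3a with Kir2.3. Cells were preincubated with compound in 30 mM K+, then channels were opened by 1:1 addition of 140 mM K+ solution. Compounds were screened at 1 μM, then titrated over 10 points (0.001–30 μM) in quadruplicate, mean ± SD. Values are averages of n ≥ 3.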
Target sequence in this assay (Q00975 whole entry): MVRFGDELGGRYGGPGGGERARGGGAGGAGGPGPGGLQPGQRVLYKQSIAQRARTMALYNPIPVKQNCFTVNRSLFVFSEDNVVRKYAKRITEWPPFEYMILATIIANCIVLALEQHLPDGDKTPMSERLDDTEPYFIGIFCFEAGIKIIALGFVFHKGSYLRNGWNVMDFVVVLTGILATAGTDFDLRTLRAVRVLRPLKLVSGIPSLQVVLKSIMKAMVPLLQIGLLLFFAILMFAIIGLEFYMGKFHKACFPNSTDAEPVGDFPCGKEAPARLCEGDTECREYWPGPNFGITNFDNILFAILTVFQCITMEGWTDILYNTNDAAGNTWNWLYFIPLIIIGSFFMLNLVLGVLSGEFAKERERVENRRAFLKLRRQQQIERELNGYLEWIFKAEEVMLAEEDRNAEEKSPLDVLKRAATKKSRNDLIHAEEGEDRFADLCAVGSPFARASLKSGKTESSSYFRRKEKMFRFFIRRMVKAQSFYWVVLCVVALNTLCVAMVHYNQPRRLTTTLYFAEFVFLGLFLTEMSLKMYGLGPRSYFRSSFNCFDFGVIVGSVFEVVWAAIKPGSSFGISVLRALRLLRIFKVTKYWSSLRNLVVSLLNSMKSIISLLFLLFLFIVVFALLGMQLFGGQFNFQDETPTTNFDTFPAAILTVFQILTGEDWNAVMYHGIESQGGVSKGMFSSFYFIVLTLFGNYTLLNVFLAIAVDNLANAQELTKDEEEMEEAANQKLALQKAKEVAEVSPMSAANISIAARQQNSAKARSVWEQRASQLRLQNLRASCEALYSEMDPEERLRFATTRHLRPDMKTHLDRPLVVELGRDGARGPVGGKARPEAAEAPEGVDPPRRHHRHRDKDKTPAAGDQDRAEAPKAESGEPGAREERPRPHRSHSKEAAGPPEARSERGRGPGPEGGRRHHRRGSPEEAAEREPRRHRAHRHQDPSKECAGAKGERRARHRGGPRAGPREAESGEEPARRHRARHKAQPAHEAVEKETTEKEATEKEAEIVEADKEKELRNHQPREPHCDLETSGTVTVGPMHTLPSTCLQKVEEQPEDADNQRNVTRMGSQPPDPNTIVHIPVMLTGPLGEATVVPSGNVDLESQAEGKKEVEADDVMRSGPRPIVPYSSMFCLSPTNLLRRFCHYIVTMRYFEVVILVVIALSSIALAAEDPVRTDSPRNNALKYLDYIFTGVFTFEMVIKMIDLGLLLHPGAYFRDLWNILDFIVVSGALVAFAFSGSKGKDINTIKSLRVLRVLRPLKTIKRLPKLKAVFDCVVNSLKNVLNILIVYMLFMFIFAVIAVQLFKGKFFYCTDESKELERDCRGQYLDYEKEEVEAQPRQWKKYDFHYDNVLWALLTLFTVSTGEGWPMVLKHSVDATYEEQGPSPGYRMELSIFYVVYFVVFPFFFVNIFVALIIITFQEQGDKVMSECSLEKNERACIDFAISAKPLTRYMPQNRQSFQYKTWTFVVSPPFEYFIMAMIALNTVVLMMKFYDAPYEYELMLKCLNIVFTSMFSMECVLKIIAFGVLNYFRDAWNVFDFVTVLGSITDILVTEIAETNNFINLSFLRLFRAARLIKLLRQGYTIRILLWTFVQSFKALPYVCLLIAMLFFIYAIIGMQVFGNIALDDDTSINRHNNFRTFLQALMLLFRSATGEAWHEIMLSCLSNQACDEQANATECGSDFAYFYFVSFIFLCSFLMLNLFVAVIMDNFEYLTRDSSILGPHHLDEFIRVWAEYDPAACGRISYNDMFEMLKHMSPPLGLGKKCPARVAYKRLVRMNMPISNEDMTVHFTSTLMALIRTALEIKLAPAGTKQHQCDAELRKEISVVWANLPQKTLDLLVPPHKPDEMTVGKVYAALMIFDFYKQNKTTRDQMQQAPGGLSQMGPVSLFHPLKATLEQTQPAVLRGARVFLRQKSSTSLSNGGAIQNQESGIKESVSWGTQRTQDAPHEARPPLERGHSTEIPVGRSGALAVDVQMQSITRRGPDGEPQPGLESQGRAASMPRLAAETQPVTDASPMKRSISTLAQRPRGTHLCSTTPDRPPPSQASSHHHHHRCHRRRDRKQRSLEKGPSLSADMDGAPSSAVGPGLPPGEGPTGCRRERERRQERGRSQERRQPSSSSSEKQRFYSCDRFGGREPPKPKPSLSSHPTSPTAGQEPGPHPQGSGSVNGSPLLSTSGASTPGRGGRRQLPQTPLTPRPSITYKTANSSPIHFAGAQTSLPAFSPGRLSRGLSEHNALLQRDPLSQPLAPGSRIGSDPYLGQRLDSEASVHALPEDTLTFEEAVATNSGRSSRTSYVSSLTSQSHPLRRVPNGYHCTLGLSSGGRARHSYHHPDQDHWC

Mus musculus [15] = experiment: Antinociceptive activity in Cav2.2 deficient mouse SNL neuropathic pain model assessed as reversal of mechanical allodynia at 30 mg/kg, po after 2 hrs; assay type: functional
Method in brief: (§7)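 Cav2.2+/+ and Cav2.2−/− mice underwent spinal nerve ligation, then got a single 30 mg/kg oral dose. Mechanical allodynia was scored 2 h postdose.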

Mus musculus [16] = experiment: Antinociceptive activity in Cav2.2 expressing wild type mouse SNL neuropathic pain model assessed as reversal of mechanical allodynia at 30 mg/kg, po after 2 hrs; assay type: functional; method in brief: as §7
[17] = target: T3, Voltage-dependent N-type calcium channel subunit alpha-1B; experiment: Inhibition of Cav2.2 expressed HEK293 cells assessed as inhibition of calcium flux by FLIPR assay in presence of 4 mM of potassium; assay type: cell-based
Method in brief: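 HEK-293-derived CBK cells coexpress α1B-1, α2-δ and β3a with Kir2.3. Compound was incubated in 4 mM K+ bath, holding about −90 mV. Ca2+ influx was read with a Ca-sensitive dye on FLIPR Tetra. Ten-point titrations ran 0.001–30 μM in quadruplicate, averaged ± SD to give IC50.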
Target sequence in this assay (Q00975 whole entry): as above

Rattus norvegicus [18] = experiment: Antinociceptive activity in rat assessed as reversal of complete Freund's adjuvant-induced pain at 10 mg/kg, po after 3 hrs; assay type: functional
Method in brief: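 Rats had complete Freund's adjuvant-induced inflammatory pain and got oral dosing. Allodynia was read at 1 and 3 h postdose. Percent reversal per rat = (postdose − predose)/(preinjury − predose). Groups had at least six animals, reported as mean + SEM.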

[19] = target: T3, Voltage-dependent N-type calcium channel subunit alpha-1B; experiment: Inhibition of Cav2.2 expressed HEK293 cells assessed as inhibition of calcium flux at 1 uM by FLIPR assay; assay type: cell-based; method in brief: as §6
Target sequence in this assay (Q00975 whole entry, looked up): as the sequence (Q00975 whole entry) above

[20] = Oral bioavailability in rat; assay type: ADME, organism-based; details: in vivo; method in brief: as §2
[21] = Plasma clearance in rat; assay type: ADME, organism-based; method in brief: as §2
Rattus norvegicus [22] = experiment: Dose normalized AUC in po dosed rat; assay type: ADME, organism-based; details: in vivo; method in brief: as §2
[23] = target: Voltage-dependent L-type calcium channel subunit alpha-1C (Homo sapiens, UniProt Q13936); experiment: Inhibition of Cav1.2 assessed as inhibition of calcium flux by cell based FLIPR assay; method in brief: as §4
Rattus norvegicus [24] = experiment: Analgesic activity in rat SNL neuropathic pain model assessed as reversal of mechanical allodynia at 10 mg/kg, po after 1 hr; assay type: functional
[25] = Plasma concentration in rat SNL neuropathic pain model at 10 mg/kg, po after 3.5 hrs; assay type: ADME, organism-based; parameters: dose 10 mg/kg, route oral
Rattus norvegicus [26] = experiment: Analgesic activity in rat SNL neuropathic pain model assessed as reversal of mechanical allodynia at 10 mg/kg, po after 3 hrs; assay type: functional

T2 sequence (Q12809 whole entry): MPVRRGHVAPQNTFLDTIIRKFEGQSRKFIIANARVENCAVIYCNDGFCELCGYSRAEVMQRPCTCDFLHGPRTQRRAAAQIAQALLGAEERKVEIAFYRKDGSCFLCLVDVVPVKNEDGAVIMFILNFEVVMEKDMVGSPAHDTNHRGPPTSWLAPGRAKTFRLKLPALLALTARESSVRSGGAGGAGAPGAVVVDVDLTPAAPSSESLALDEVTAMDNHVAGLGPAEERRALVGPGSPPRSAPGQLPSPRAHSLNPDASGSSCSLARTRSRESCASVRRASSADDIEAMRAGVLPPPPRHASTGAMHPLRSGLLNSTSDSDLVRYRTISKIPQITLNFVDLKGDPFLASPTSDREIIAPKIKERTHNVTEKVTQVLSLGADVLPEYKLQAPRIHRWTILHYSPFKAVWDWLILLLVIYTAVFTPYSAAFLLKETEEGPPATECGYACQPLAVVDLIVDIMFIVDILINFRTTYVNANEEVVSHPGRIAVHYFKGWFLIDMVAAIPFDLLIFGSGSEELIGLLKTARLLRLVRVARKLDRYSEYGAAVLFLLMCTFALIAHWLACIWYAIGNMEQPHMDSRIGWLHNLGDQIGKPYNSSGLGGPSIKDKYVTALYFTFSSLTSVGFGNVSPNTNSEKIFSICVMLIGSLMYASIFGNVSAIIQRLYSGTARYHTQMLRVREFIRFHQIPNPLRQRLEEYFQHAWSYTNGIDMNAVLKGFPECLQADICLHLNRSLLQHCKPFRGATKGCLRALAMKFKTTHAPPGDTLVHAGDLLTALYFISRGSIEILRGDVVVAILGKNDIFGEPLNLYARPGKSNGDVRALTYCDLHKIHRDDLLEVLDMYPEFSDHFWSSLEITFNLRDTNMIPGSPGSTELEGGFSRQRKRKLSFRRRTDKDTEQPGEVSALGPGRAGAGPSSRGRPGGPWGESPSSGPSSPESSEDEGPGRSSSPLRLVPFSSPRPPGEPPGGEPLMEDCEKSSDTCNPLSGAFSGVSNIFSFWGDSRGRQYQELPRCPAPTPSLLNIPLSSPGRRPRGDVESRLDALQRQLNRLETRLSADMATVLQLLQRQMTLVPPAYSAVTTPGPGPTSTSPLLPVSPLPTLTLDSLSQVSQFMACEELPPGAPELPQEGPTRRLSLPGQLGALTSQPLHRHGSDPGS

## CS(=O)(=O)c1ccccc1C(=O)N1CCC(N(C2CC2)S(=O)(=O)c2cccc(C(F)(F)F)c2)CC1
[1]
  concentration at 3 h: 2.4 µM
Rattus norvegicus [2]
  Activity: 45%
Rattus norvegicus [3]
  Activity: 47%
[4]
  half-life: 54.6 min
[5]
  clearance: 36 mL/min/kg
Rattus norvegicus [6]
  AUC/dose: 1.06 µM·kg·h/mg
[7]
  bioavailability: 100%
[8]
  remaining at 1 h, 1 µM: 45%
[9]
  remaining at 1 h, 1 µM: 73%
Cav1.2 [10]
  inhibition at 3 µM: 39%
Cav1.2 [11]
  inhibition at 1 µM: 19%
hERG [12]
  inhibition at 10 µM: 67%
hERG [13]
  inhibition at 1 µM: 1%
[14]
  IC50: 660 nM

## NCC1(CC(=O)O)CCCCC1 [GABAPENTIN]
Mus musculus [15]
  Activity: 48%
Mus musculus [16]
  Activity: 71%

## C[C@@H](O)[C@@H]1NC(=O)[C@H](Cc2ccc(O)cc2)NC(=O)[C@@H]2C[C@@H](O)CN2C(=O)[C@H](CC(N)=O)NC(=O)[C@@H]2CSSC[C@@H]3NC(=O)[C@H](CO)NC(=O)[C@H](CO)NC(=O)CNC(=O)[C@@H]4C[C@@H](O)CN4C(=O)[C@H](CO)NC(=O)[C@H](CCCCN)NC(=O)[C@@H](N)CSSC[C@H](NC(=O)[C@H](CSSC[C@@H](C(=O)N[C@@H](Cc4ccc(O)cc4)C(N)=O)NC(=O)[C@H](CCCN=C(N)N)NC(=O)[C@H](CCCCN)NC1=O)NC(=O)[C@H](CC(N)=O)NC(=O)[C@H](Cc1ccc(O)cc1)NC(=O)[C@H](CO)NC(=O)[C@H]([C@@H](C)O)NC(=O)[C@@H]1C[C@@H](O)CN1C(=O)[C@H](CO)NC3=O)C(=O)N[C@@H](CCCN=C(N)N)C(=O)N[C@@H](CO)C(=O)N2
[17]
  IC50: 20 nM
[14]
  IC50: 40 nM

## CS(=O)(=O)c1ccc(F)cc1C(=O)N1CCC(N(C2CC2)S(=O)(=O)c2cc(C(F)(F)F)ccc2F)CC1
[14]
  IC50: 2500 nM

## COc1cccc(OC)c1CN1CCC(N(C2CC2)S(=O)(=O)c2cccc(C(F)(F)F)c2)CC1
hERG [13]
  inhibition at 1 µM: 70%
[14]
  IC50: 60 nM

## CC(C)C[C@H](CN)CC(=O)O [PREGABALIN]
Rattus norvegicus [18]
  Activity: 58%

## CS(=O)(=O)c1ccc(F)cc1C(=O)N1CCC(N(C2CC2)S(=O)(=O)c2ccc(OC(F)(F)F)cc2)CC1
[19]
  inhibition: 0%

## NC(=O)c1cccc(C(=O)N2CCC(N(C3CC3)S(=O)(=O)c3cccc(C(F)(F)F)c3)CC2)c1
[19]
  inhibition: 0%

## CCCN(C1CCN(Cc2c(OC)cccc2OC)CC1)S(=O)(=O)c1cccc(C(F)(F)F)c1
[20]
  bioavailability: 4%
[21]
  clearance: 169 mL/min/kg
Rattus norvegicus [22]
  AUC/dose: 0.007 µM·kg·h/mg
[17]
  IC50: 4800 nM
hERG [13]
  inhibition at 1 µM: 91%
[23]
  IC50: 3200 nM
[14]
  IC50: 120 nM

## COc1ccc2cc([C@H](C)C(=O)O)ccc2c1 [NAPROXEN]
Rattus norvegicus [24]
  Activity: 47%

## NS(=O)(=O)c1cccc(C(F)(F)F)c1
[25]
  concentration at 3.5 h: 35.6 µM
Rattus norvegicus [26]
  Activity: 36%
Rattus norvegicus [24]
  Activity: 27%
Rattus norvegicus [2]
  Activity: 44%
Rattus norvegicus [3]
  Activity: 53%

## NC(=O)c1ccc(C(=O)N2CCC(N(C3CC3)S(=O)(=O)c3cccc(C(F)(F)F)c3)CC2)cc1
Cav1.2 [10]
  inhibition at 3 µM: 0%
Cav1.2 [11]
  inhibition at 1 µM: 0%
[19]
  inhibition: 12%
